Compound activity: PubChem BioAssay, several laboratories
Sampled rows, rich in hits. Any-hit rate of the full collection: about 2%.
UCH37 DUB inh: inhibitors of human UCH37 deubiquitinase, primary screen, biochemical, Ub-AMC cleavage, fluorescence | inhibition, % (test concentration not listed) | 330,000 compounds, 0.33% hits | AID 588478, 2011 | Ubiquitin carboxyl-terminal hydrolase isozyme L5 (Homo sapiens), Q9Y5K5 | purified proteasome/UCH37;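 active = mean inhibition over replicate wells above about 20%, limit read from the data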
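assay system = human UCH37 enzyme supplied as purified proteasome complex | amount = proteasome at 0.15 nM in the dispensed enzyme solution | schedule = 30 min compound-proteasome preincubation then 25 min substrate reaction, room temperature | measured by = fluorescence, ex 355 nm, em 460 nm | benchmarks = no-proteasome wells (full inhibition) and compound-free wells (no inhibition)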
Apaf-1 inh: inhibitors of human Apaf-1 apoptosome, primary screen, biochemical, DEVD-Rh110 fluorescence, uHTS; 330,000 compounds, 0.71% hits; reconstituted apoptosome caspase-3 activity; inhibition, % at 20 µM; Apoptotic protease-activating factor 1 (Homo sapiens), O14727; active = inhibition of at least 40% at 20 µM
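Assay system: Apoptosome proteins | Medium: pH 7.5 Hepes buffer with CHAPS, BSA, DTT | Also added: Cytochrome c and DEVD-Rh110 substrate | Times: 30 min plus 50 min, RT | Detection: Rhodamine 110 fluorescence at Ex 480/Em 540 nm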
CTSL1 counter: Fasciola hepatica cathepsin L1 inhibitors, primary screen, counter-screen for PFM18AAP inhibitor project, biochemical, QFRET, fluorogenic peptide substrate; 300,000 compounds, 0.49% hits; AID 1906, 2009; recombinant F. hepatica cathepsin L1, Z-Leu-Arg-MCA fluorescence; inhibition, % at 5.96 µM;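 active = inhibition above the mean of all tested compounds plus 3 SD, set per screening campaign, cut at about 17% in these data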
GSTO1 counter: inhibitors of recombinant GSTO1, primary screen, counter-screen for RBBP9 inhibitor project, biochemical, fluorescence polarization | AID 1974, 2009 | activity-based probe fluorescence polarization | inhibition, % at 5.96 µM | Glutathione S-transferase omega-1 (Homo sapiens), P78417 | 300,000 compounds, 1.1% hits;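 active = inhibition above the campaign mean inhibition plus 3 SD, cut at about 35% in these data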
Target sequence (P78417 whole entry, looked up): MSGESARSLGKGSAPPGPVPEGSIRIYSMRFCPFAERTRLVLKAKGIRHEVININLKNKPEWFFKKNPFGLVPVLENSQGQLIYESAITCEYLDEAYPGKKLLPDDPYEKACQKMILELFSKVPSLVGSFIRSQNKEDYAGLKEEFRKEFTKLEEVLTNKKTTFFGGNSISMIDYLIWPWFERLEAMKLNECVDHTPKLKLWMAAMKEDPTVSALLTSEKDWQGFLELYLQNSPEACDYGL
PP5 primary: PP5 phosphatase inhibitors, primary screen, biochemical, fluorescence; inhibition, % at 6.7 µM; Serine/threonine-protein phosphatase 5 (Homo sapiens), P53041; purified PP5c, OMFP substrate fluorescence; 320,000 compounds, 0.18% hits; AID 1987, 2009;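 active = inhibition above the campaign's mean inhibition across all tested compounds plus 3 SD, cut at about 9.5% in these data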
PAD4 inh: human PAD4 inhibitors, primary screen, biochemical, fluorescence polarization, 1536-well format | Protein-arginine deiminase type-4 (Homo sapiens), Q9UM07 | recombinant PAD4, RCA probe fluorescence polarization | inhibition, % at 6.36 µM | 330,000 compounds, 0.41% hits | AID 485272, 2010;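 active = percent inhibition above a cutoff equal to the mean of all tested compounds plus 3 SD, cut at about 15% in these data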
GSTO1 inh conf: GSTO1 inhibitor hit confirmation, counter-screen for RBBP9 inhibitor project, biochemical, fluorescence polarization, triplicate; 2,400 compounds, 54% hits; recombinant GSTO1, probe fluorescence polarization; inhibition, % at 5.96 µM; shares compounds with GSTO1 counter;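 active = inhibition above the primary screen's cutoff, its mean inhibition plus 3 SD, cut at about 35% in these data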;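 note: loss of polarization as inhibitors block binding of rhodamine sulfonate ester activity probe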
PAD4 confirm: human PAD4 inhibitors, confirmation, biochemical, fluorescence polarization | shares compounds with PAD4 inh | recombinant PAD4, RCA probe fluorescence polarization | inhibition, % at 6.36 µM | 1,200 compounds, 28% hits;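 active = mean inhibition across replicates above the hit cutoff set by the earlier primary screen, cut at about 15% in these data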;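 note: inhibitors block active-site labeling by the probe so polarization falls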
Apaf-1 inh conf2: Apaf-1 inhibitors, single-dose retest, confirmation, biochemical, fluorescence, DEVD-Rh110, 20 µM; shares compounds with Apaf-1 inh; reconstituted apoptosome, caspase-3 DEVD-Rh110 fluorescence; inhibition, % at 20 µM; 1,800 compounds, 25% hits; AID 504614, 2011;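 active = mean inhibition of at least 40% at 20 µM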
Rh110 quench: Rh110 fluorescence interference by putative Apaf-1 inhibitors, confirmation, artefact control for Apaf-1 inhibitor project, biochemical, 20 µM; quenched caspase reaction; shares compounds with Apaf-1 inh; activation (fluorescence interference), % at 20 µM; 1,800 tested, under 10 active;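 active = signal rise of 40% or more at 20 µM, treated as a fluorescence artifact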
Fluor interf inh: fluorescence interference of Apaf-1 inhibitor hits, dose response, artefact control for Apaf-1 inhibitor project | fluorescence interference counterscreen, Apaf-1 assay format | 460 tested, under 10 active | IC50, µM | shares compounds with Apaf-1 inh; call rule not given here
Numbers stand for hits; i = inactive; nt = not tested or not shown.

SMILES	UCH37 DUB inh	Apaf-1 inh	CTSL1 counter	GSTO1 counter	PP5 primary	PAD4 inh	GSTO1 inh conf	Apaf-1 inh conf2	Rh110 quench	others
COc1ccc(C=NNC(=O)CSCC(=O)Nc2ccccc2)cc1OC	i	nt	nt	nt	nt	nt	nt	nt	nt
CCOC(=O)c1c(CN(C)C)n(C)c2c(O)c(N=NC(N)=O)c3ccc(Br)cc3c12	52.2	95.1	20.4	49.3	i	i	i	52.9	i	Fluor interf inh=i
COc1ccccc1CNC(=O)CCCC(=O)n1nc(C)c2ccccc21	i	i	i	i	i	i	nt	nt	nt
N#Cc1c(N2CCCC(O)C2)nc(N)c2c(N)nc3c(c12)CC(=O)N3C12CC3CC(CC(C3)C1)C2 (configuration not stated)	i	97.8	25.0	79.3	13.6	i	88.3	43.6	i	Fluor interf inh=i
CCN1/C(=C\C(=S)Nc2ccccc2)Sc2ccccc21	i	i	i	i	i	i	nt	nt	nt
CC(=NNC(=O)CCc1ccccc1)C1C(=O)c2ccccc2C1=O	i	nt	nt	nt	nt	nt	nt	nt	nt
O=C1C(SCCO)=C(SCCO)C(=O)c2ccccc21	nt	96.9	78.6	86.6	i	68.1	84.1	96.2	i	PAD4 confirm=38.8;Fluor interf inh=i
CN(C)c1cccc2c1c(NS(=O)(=O)c1cn(C)cn1)nn2C	i	61.9	i	53.9	i	i	i	i	i
Oc1cccc(C=NCc2ccccc2)c1O	i	81.8	i	88.9	i	21.2	i	i	i	PAD4 confirm=i
CC(CC(=O)Nc1ccccc1-c1ccccc1)=NNC(=O)COc1ccc(C)cc1Br	i	nt	nt	nt	nt	nt	nt	nt	nt
CCn1c(SCC(=O)NCc2ccco2)nc2ccccc2c1=O	i	i	i	i	i	i	nt	nt	nt
Oc1cccc(C=Nc2cccc3ccccc23)c1O	nt	74.0	i	88.1	i	i	i	i	i
O=C(N/N=C/c1ccc(-c2ccc([N+](=O)[O-])cc2)o1)[C@H]1C[C@@H]1c1ccccc1	nt	i	i	i	i	i	nt	nt	nt
COc1cccc(-c2[nH]nc3c2C(c2ccsc2)C(C#N)=C(N)O3)c1 (configuration not stated)	i	60.0	i	50.8	i	i	i	i	i
COc1cccc(C(c2c(C)[nH]n(-c3ccccc3)c2=O)c2c(C)[nH]n(-c3ccccc3)c2=O)c1O	i	94.4	i	64.7	i	64.5	37.9	i	i	PAD4 confirm=i
Cc1ccc(S(=O)(=O)C(C#N)c2nc3ccccc3nc2N2CCCC2)cc1 (configuration not stated)	nt	77.2	i	51.0	i	i	i	i	i
NC(=NO)c1nc(N2CCCC2)nc(N2CCCC2)n1	i	nt	nt	nt	nt	nt	nt	nt	nt
